ChEMBL document CHEMBL4270661 (Bioorg Med Chem, 2018)
Calls of active or inactive are those of the source. No cut-off for these calls is given here.

Legend:
[1] = Induction of microtubule depolymerization in rat A10 cells assessed as cellular microtubule loss incubated for 18 hrs by DAPI staining-based indirect immunofluorescence assay; format: cell-based; conditions: A10, 18 h
Tubulin (Homo sapiens) [2] = biological target: T1, Tubulin (Homo sapiens) (UniProt P68371+Q9H4B7+P0DPH7+P68366+Q13509+Q71U36+P04350+Q3ZCM7+P07437+P68363+Q9BQE3+Q6PEY2+Q13885+Q9BVA1+Q9BUF5); assay: Inhibition of [3H]-colchicine binding to tubulin (unknown origin) at 5 uM relative to control; format: protein-complex assay
[3] = Antiproliferative activity against human SKOV3-MDR1-M6/6 cells after 48 hrs by sulforhodamine B assay; format: functional; conditions: SKOV3-MDR1-M6/6, 48 h
Method in brief: (§1)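 SRB assay: cells plated at set densities, left 24 h to attach and grow, then exposed in triplicate wells to a concentration range for 48 h (DMSO vehicle). Cells fixed, protein stained with SRB. Cells kept at 37 °C, 5% CO2.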

MDA-MB-435 [4] = assay: Antiproliferative activity against human MDA-MB-435 cells after 48 hrs by sulforhodamine B assay; format: functional, cell-based; conditions: MDA-MB-435, 48 h; method in brief: as §1
Tubulin (Homo sapiens) [5] = biological target: T1, Tubulin (Homo sapiens); assay: Inhibition of [3H]-colchicine binding to tubulin (unknown origin) at 0.5 uM relative to control; format: protein-complex assay
HeLa [6] = assay: Antiproliferative activity against human HeLa cells after 48 hrs by sulforhodamine B assay; format: functional, cell-based; method in brief: as §1
HeLa [7] = assay: Antiproliferative activity against human HeLa cells expressing wild type beta3 tubulin after 48 hrs by sulforhodamine B assay; format: functional, cell-based; method in brief: as §1
[8] = Resistance index, ratio of IC50 for human HeLa cells expressing wild type beta3 tubulin to IC50 for human HeLa cells; format: functional
Method in brief: (§2)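 Relative resistance (Rr): IC50 in resistant line divided by IC50 in isogenic parental line, from 48 h SRB assays (HeLa WT βIII vs HeLa; SK-OV-3/MDR-1-6/6 vs SK-OV-3).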

SK-OV-3 = assay: Antiproliferative activity against human SKOV3 cells after 48 hrs by sulforhodamine B assay; format: functional, cell-based; conditions: SK-OV-3, 48 h; method in brief: as §1
[9] = Resistance index, ratio of IC50 for human SKOV3-MDR1-M6/6 cells to IC50 for human SKOV3 cells; format: functional; method in brief: as §2
MDA-MB-435 [10] = assay: Antitumor activity against human MDA-MB-435 cells xenografted in athymic Foxn1nu/Foxn1nu mouse assessed as tumor growth inhibition at 75 mg/kg, ip, administered on day 1,2,3,4 and 9; format: functional, organism-based
Method in brief: (§3)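 Female athymic nude mice, 6 weeks old, bilateral flank implants of MDA-MB-435 tumor fragments. Grouped at ~200 mm³ (5 mice, 10 tumors per group), randomized. 75 mg/kg ip per dose, stock in ethanol or water diluted in PBS (<5% solvent), vs untreated controls. Caliper volume (width × length × height), tumor mass at trial end (day 15), mean ± SEM.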

Mus musculus [11] = assay: Toxicity in athymic Foxn1nu/Foxn1nu mouse xenografted with human MDA-MB-435 cells assessed as body weight loss at 75 mg/kg, ip, administered on day 1,2,3,4 and 9; format: organism-based; conditions: in vivo
Method in brief: (§4)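 Female athymic nude mice bearing bilateral MDA-MB-435 flank tumors, 10 tumors per group, given 75 mg/kg ip (PBS, <5% solvent). Individual body weights tracked through the trial as percent change, mean ± SEM, vs untreated controls.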

Mus musculus [12] = assay: Toxicity in athymic Foxn1nu/Foxn1nu mouse xenografted with human MDA-MB-435 cells assessed as occurence of neurological side effects at 75 mg/kg, ip, administered on day 1,2,3,4 and 9; format: organism-based; conditions: in vivo
MDA-MB-231 [13] = assay: Antitumor activity against human MDA-MB-231 cells xenografted in athymic Foxn1nu/Foxn1nu mouse assessed as tumor growth inhibition at 10 mg/kg, ip, administered on day 1,2,3,8,9 and 10; format: functional, organism-based
NCI/ADR-RES [14] = conditions: Homo sapiens, 10 mg/kg
MDA-MB-435 [15] = assay: Antitumor activity against human MDA-MB-435 cells xenografted in athymic Foxn1nu/Foxn1nu mouse assessed as tumor growth inhibition at 75 mg/kg, ip, administered on day 1,2,3,4,7,9 and 11; format: functional, organism-based; method in brief: as §3
Mus musculus [16] = assay: Toxicity in athymic Foxn1nu/Foxn1nu mouse xenografted with human MDA-MB-435 cells assessed as body weight loss at 75 mg/kg, ip, administered on day 1,2,3,4,7,9 and 11; format: organism-based; conditions: in vivo; method in brief: as §4
Mus musculus [17] = assay: Toxicity in athymic Foxn1nu/Foxn1nu mouse xenografted with human MDA-MB-435 cells assessed as occurence of neurological side effects at 75 mg/kg, ip, administered on day 1,2,3,4,7,9 and 11; format: organism-based; conditions: in vivo
MDA-MB-231 [18] = assay: Antitumor activity against human MDA-MB-231 cells xenografted in athymic Foxn1nu/Foxn1nu mouse assessed as tumor growth inhibition at 75 mg/kg, ip, administered on day 1,2,3,8,9 and 10; format: functional, organism-based
NCI/ADR-RES [19] = assay: Antitumor activity against p-gp expressing human NCI/ADR-RES cells xenografted in athymic Foxn1nu/Foxn1nu mouse assessed as tumor growth inhibition at 75 mg/kg, ip administered on day 1,3 and 5 measured on day 9; format: functional, organism-based
Method in brief: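 Female athymic nude mice, bilateral flank NCI/ADR-RES (Pgp-expressing) tumor transplants, 8-9 tumors per group. […] Caliper tumor volume, mean ± SEM, compared on day 9 when the trial was stopped.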

Row | SMILES | EC50 [1] [nM] | inhibition (Tubulin (Homo sapiens) [2]) [%] | IC50 (MDA-MB-435 [4]) [nM] | inhibition (Tubulin (Homo sapiens) [5]) [%] | IC50 (HeLa [6]) [nM] | IC50 (HeLa [7]) [nM] | IC50 (SK-OV-3) [nM] | IC50 [3] [nM] | Ratio IC50 [8] | Ratio IC50 [9] | other results
1 | COc1ccc(/C=C\c2cc(OC)c(OC)c(OC)c2)cc1O [COMBRETASTATIN A4] | 9.8 | – | – | – | – | – | – | 7 | – | – | –
2 | CC(=O)O[C@H]1C(=O)[C@@]2(C)[C@H]([C@H](OC(=O)c3ccccc3)[C@]3(O)C[C@H](OC(=O)[C@H](O)[C@@H](NC(=O)c4ccccc4)c4ccccc4)C(C)=C1C3(C)C)[C@]1(OC(C)=O)CO[C@@H]1C[C@@H]2O [PACLITAXEL] | – | – | – | – | – | – | 5 | – | – | – | TGI (MDA-MB-231 [13]): Active; TGI (NCI/ADR-RES [14]): inactive
3 | COc1ccc(Nc2nc(C)nc3cc[nH]c23)c(OC)c1 | > 10000 | 0 | – | – | – | – | – | – | – | – | –
4 | COc1ccc(Nc2nc(C)nc3cc[nH]c23)cc1 | > 10000 | 5.8 | – | – | – | – | – | – | – | – | –
5 | COc1ccc(Nc2nc(C)nc3ccn(C)c23)cc1 | > 10000 | 4.2 | – | – | – | – | – | – | – | – | –
6 | COc1ccc(Nc2nc(C)nc3ccn(C)c23)c(OC)c1 | > 10000 | 14 | – | – | – | – | – | – | – | – | –

The next lines start with results.

Row | EC50 [1] [nM] | inhibition (Tubulin (Homo sapiens) [2]) [%] | IC50 (MDA-MB-435 [4]) [nM] | inhibition (Tubulin (Homo sapiens) [5]) [%] | IC50 (HeLa [6]) [nM] | IC50 (HeLa [7]) [nM] | IC50 (SK-OV-3) [nM] | SMILES | IC50 [3] [nM] | Ratio IC50 [8] | Ratio IC50 [9] | other results
7 | 1200 | 60 | – | – | – | – | – | COc1ccc(N(C)c2nc(C)nc3cc[nH]c23)cc1 | – | – | – | –
8 | 230 | 70 | – | – | – | – | – | COc1ccc2c(c1)CCCN2c1nc(C)nc2cc[nH]c12 | – | – | – | –
9 | 7.4 | 99 | 4.3 | 79 | 5 | 4.3 | 5.2 | COc1ccc(N(C)c2nc(C)nc3ccn(C)c23)cc1.Cl | 6 | 0.9 | 1.2 | TGI (MDA-MB-435 [10]): Active; Activity (Mus musculus [11]): Non-Toxic; Activity (Mus musculus [12]): Toxic
10 | 32 | 96 | 27 | 82 | 14 | 10 | 13 | CCCCn1ccc2nc(C)nc(N(C)c3ccc(OC)cc3)c21.Cl | 15 | 0.7 | 1.2 | –
11 | 39 | 98 | 21 | 72 | 27 | 33 | 30 | COc1ccc2c(c1)CCCN2c1nc(C)nc2ccn(C)c12.Cl | 31.5 | 1.2 | 1.1 | –
12 | 28 | 96 | 10.8 | 79 | 17 | 14 | 17 | CCn1ccc2nc(C)nc(N(C)c3ccc(OC)cc3)c21 | 19.3 | 0.8 | 1.1 | –
13 | 20 | 97 | 9 | 86 | 5.9 | 5.1 | 5 | CCCn1ccc2nc(C)nc(N(C)c3ccc(OC)cc3)c21.Cl | 7 | 0.9 | 1.4 | TGI (MDA-MB-435 [15]): Active; Activity (Mus musculus [16]): Non-Toxic; Activity (Mus musculus [17]): Non-Toxic; TGI (MDA-MB-231 [18]): Active; TGI (NCI/ADR-RES [19]): Active
14 | 55 | 95 | 39 | 67 | 26 | 23 | 26 | COc1ccc(N(C)c2nc(C)nc3ccn(CC(C)C)c23)cc1.Cl | 25 | 0.9 | 1 | –
15 | 42 | 92 | 21 | 60 | 32 | 20 | 31 | COc1ccc(N(C)c2nc(C)nc3ccn(C(C)C)c23)cc1.Cl | 58 | 0.6 | 1.9 | –
